Each structure is given as a SMILES string.

The values that follow come from ChEMBL document CHEMBL1152757, “Stereoselective synthesis and biological evaluation of syn-1-amino-3-[18F]fluorocyclobutyl-1-carboxylic acid as a potential positron emission tomography brain tumor imaging agent” (Bioorg Med Chem, 2009).

Type in all cases: ADME, cell-based
Settings in all cases: 0.5 h

Data set [1] concerns 9L. In words: Drug uptake in rat 9L cells assessed as intracellular accumulation after 30 mins measured per 5 x 10^5 cells by gamma-counter in presence of 2-aminobicyclo[2.2.1]-heptane-2-carboxylic acid. In a few lines: (§1)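 9L cells were grown in DMEM with 10% FCS and penicillin/streptomycin, then trypsinized and washed twice in HBSS. About 5 × 10^5 cells received 5 µCi tracer in amino acid-free HBSS for 30 min at 37 °C, without or with 10 mM BCH (L-type inhibitor). Cells were centrifuged and rinsed twice with ice-cold HBSS, then gamma-counted with decay correction. Uptake expressed as % of standard per 5 × 10^5 cells. Triplicates, 1-way ANOVA.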

Data set [2] concerns 9L. As to the kind of experiment: Drug uptake in rat 9L cells assessed as intracellular accumulation after 30 mins measured per 5 x 10^5 cells by gamma-counter in presence of alanine-cysteine-serine. In a few lines:
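9L rat gliosarcoma cells were grown in DMEM with 10% fetal calf serum and penicillin/streptomycin at 37 °C under 5% CO2, trypsinized and washed in HBSS. About 5 × 10^5 cells were incubated with 5 µCi tracer in amino-acid-free HBSS with 10 mM ACS (equimolar Ala/Cys/Ser) for 30 min at 37 °C, run in triplicate. Cells were centrifuged and rinsed twice with ice-cold HBSS, then gamma counted with decay correction. Results are % of standard per 5 × 10^5 cells.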

For data set [3], the system named is 9L. As to the kind of experiment: Drug uptake in rat 9L cells assessed as intracellular accumulation after 30 mins measured per 5 x 10^5 cells by gamma-counter. In a few lines:
as §1

`N[C@]1(C(=O)O)C[C@@H]([18F])C1` [FLUCICLOVINE F18]: the figures for the Drug uptake with 9L [1], with 9L [2] and with 9L [3] were 2.9 %ID, 0.18 %ID and 12.3 %ID, respectively.
